ChEMBL document CHEMBL1135589, “Refinement and evaluation of a pharmacophore model for flavone derivatives binding to the benzodiazepine site of the GABA(A) receptor” (J Med Chem, 2002)

Target: GABA-A receptor; anion channel
Assay: Ability to inhibit [3H]-Ro- 15-1788 binding to Gamma-aminobutyric acid A receptor alpha in vitro in rat cortical membranes
Format: cell membranes
Procedure, shortened: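 Cortex from male Wistar rats (150–200 g) homogenized in 30 mM Tris-HCl pH 7.4, washed, incubated 30 min at 37 °C to remove endogenous GABA, stored frozen. Nonspecific binding defined with 1 μM clonazepam. Filtration on GF/C, scintillation counting; IC50 from single-concentration inhibition formula.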

**Q.** With `Cc1ccc2oc(-c3cc(C(=O)O)cc([N+](=O)[O-])c3)cc(=O)c2c1` as the molecule, how does the Ki read?
**A.** The Ki was > 1700 nM.

**Q.** For `COc1cccc(-c2cc(=O)c3cc(C)ccc3o2)c1`, which Ki is on record?
**A.** The Ki was 99 nM.

**Q.** `Cc1ccc(O)c(-c2cc(=O)c3cc(C)ccc3o2)c1` was tested. Which Ki did it give?
**A.** Its Ki is 7.8 nM.

**Q.** How did the Ki turn out when `CCCCOc1cccc(-c2cc(=O)c3cc(C)ccc3o2)c1` was run?
**A.** The Ki was 710 nM.

**Q.** For `Cc1ccc2oc(-c3cc(O)cc(C(=O)O)c3)cc(=O)c2c1`, which Ki is on record?
**A.** Its Ki is > 1600 nM.

**Q.** Which Ki does the source give for `Cc1ccc2oc(-c3ccccc3N)cc(=O)c2c1` here?
**A.** Its Ki is 700 nM.

**Q.** Which Ki does the source give for `Cc1ccc2oc(-c3ccc(N)cc3)cc(=O)c2c1` here?
**A.** Its Ki is 2600 nM.

**Q.** `Cc1ccc2oc(-c3cccc(N)c3)cc(=O)c2c1` was tested. Which Ki did it give?
**A.** The Ki was 1200 nM.

**Q.** `COC(=O)c1cc(O)cc(-c2cc(=O)c3cc(C)ccc3o2)c1` was tested. Which Ki did it give?
**A.** The Ki was > 1600 nM.

**Q.** With `Cc1ccc2oc(-c3ccc(C)c(C)c3)cc(=O)c2c1` as the molecule, how does the Ki read?
**A.** The Ki was > 1700 nM.

**Q.** Which Ki does the source give for `COc1cc(CO)cc(-c2cc(=O)c3cc(C)ccc3o2)c1` here?
**A.** The Ki was > 1600 nM.

**Q.** How did the Ki turn out when `CC(C)c1ccc2oc(-c3ccccc3)cc(=O)c2c1` was run?
**A.** The Ki was 720 nM.

**Q.** How did the Ki turn out when `Cc1cc(C)cc(-c2cc(=O)c3cc(C)ccc3o2)c1` was run?
**A.** The Ki was > 1500 nM.

**Q.** `COc1ccc(Br)cc1-c1cc(=O)c2cc(C)ccc2o1` was tested. Which Ki did it give?
**A.** The Ki was > 1500 nM.

**Q.** With `COC(=O)c1cc(N)cc(-c2cc(=O)c3cc(C)ccc3o2)c1` as the molecule, how does the Ki read?
**A.** The Ki was > 1900 nM.

**Q.** `Cc1ccc2oc(-c3ccccc3O)cc(=O)c2c1` was tested. Which Ki did it give?
**A.** Its Ki is 6.2 nM.

**Q.** How did the Ki turn out when `Cc1ccc2oc(-c3cc(C(=O)O)cc(C(=O)O)c3)cc(=O)c2c1` was run?
**A.** The Ki was > 1600 nM.

**Q.** For `COC(=O)c1cc(C(=O)OC)cc(-c2cc(=O)c3cc(C)ccc3o2)c1`, which Ki is on record?
**A.** Its Ki is > 1600 nM.

**Q.** How did the Ki turn out when `Cc1cccc2c(=O)cc(-c3ccccc3)oc12` was run?
**A.** Its Ki is > 1700 nM.

**Q.** `CCCc1ccc2oc(-c3ccccc3)cc(=O)c2c1` was tested. Which Ki did it give?
**A.** Its Ki is 480 nM.

**Q.** With `Cc1ccc2oc(-c3cccc(C(=O)O)c3)cc(=O)c2c1` as the molecule, how does the Ki read?
**A.** Its Ki is > 1700 nM.

**Q.** Which Ki does the source give for `COC(=O)c1cccc(-c2cc(=O)c3cc(C)ccc3o2)c1` here?
**A.** Its Ki is 220 nM.

**Q.** For `CCc1ccc2oc(-c3ccccc3)cc(=O)c2c1`, which Ki is on record?
**A.** Its Ki is 180 nM.

**Q.** For `Cc1ccc2oc(-c3cccc(C(=O)OC(C)C)c3)cc(=O)c2c1`, which Ki is on record?
**A.** The Ki was 180 nM.

**Q.** `CCC(CC)COC(=O)c1cccc(-c2cc(=O)c3cc(C)ccc3o2)c1` was tested. Which Ki did it give?
**A.** The Ki was 610 nM.

**Q.** For `COc1ccc(C)cc1-c1cc(=O)c2cc(C)ccc2o1`, which Ki is on record?
**A.** Its Ki is > 1500 nM.

**Q.** How did the Ki turn out when `Cc1ccc2oc(-c3cc(CO)cc(CO)c3)cc(=O)c2c1` was run?
**A.** The Ki was > 1500 nM.

**Q.** Which Ki does the source give for `COc1cc(C(=O)O)cc(-c2cc(=O)c3cc(C)ccc3o2)c1` here?
**A.** The Ki was > 1600 nM.

**Q.** With `Cc1ccc2oc(-c3cccc(C(F)(F)F)c3)cc(=O)c2c1` as the molecule, how does the Ki read?
**A.** Its Ki is 9.8 nM.

**Q.** For `COc1ccccc1-c1cc(=O)c2cc(C)ccc2o1`, which Ki is on record?
**A.** The Ki was 820 nM.

**Q.** `Cc1ccc2oc(-c3cccc(Br)c3)cc(=O)c2c1` was tested. Which Ki did it give?
**A.** Its Ki is 12 nM.

**Q.** For `COC(=O)c1cc(OC)cc(-c2cc(=O)c3cc(C)ccc3o2)c1`, which Ki is on record?
**A.** Its Ki is 3000 nM.

**Q.** Which Ki does the source give for `Cc1ccc2oc(-c3cc(Br)ccc3O)cc(=O)c2c1` here?
**A.** Its Ki is 0.9 nM.

**Q.** `Cc1ccc2oc(-c3cccc(O)c3)cc(=O)c2c1` was tested. Which Ki did it give?
**A.** The Ki was 390 nM.

**Q.** For `CCOC(=O)c1cc(N)cc(-c2cc(=O)c3cc(C)ccc3o2)c1`, which Ki is on record?
**A.** Its Ki is 3600 nM.

**Q.** For `COC(=O)c1cc(CO)cc(-c2cc(=O)c3cc(C)ccc3o2)c1`, which Ki is on record?
**A.** The Ki was > 1500 nM.

**Q.** `Cc1ccc2oc(-c3cccnc3)cc(=O)c2c1` was tested. Which Ki did it give?
**A.** Its Ki is 130 nM.

**Q.** Which Ki does the source give for `COC(=O)c1cc(-c2cc(=O)c3cc(C)ccc3o2)cc([N+](=O)[O-])c1` here?
**A.** The Ki was > 2100 nM.

**Q.** How did the Ki turn out when `CCC(CC)COc1cccc(-c2cc(=O)c3cc(C)ccc3o2)c1` was run?
**A.** Its Ki is 1000 nM.

**Q.** With `Cc1ccc2oc(-c3ccccc3)cc(=O)c2c1` [6-METHYLFLAVONE] as the molecule, how does the Ki read?
**A.** Its Ki is 180 nM.
